Rad51 HR inh: Rad51 (human) homologous recombination inhibition; actives 0.085% (n = 200,000); inhibition, % at 10 µM; Q06609; hRad51 DNA strand exchange, fluorescence dequenching;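 active = inhibition above 40% at the single screening dose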;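 note: 0% = DMSO control wells and 100% = blanks with heterologous ssDNA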
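material = hRad51 filaments on single-stranded DNA | reagent = Donor/quencher-labelled 47-bp dsDNA substrate | compound = 10 µM final, single point | schedule = strand-exchange reaction 15 min at room temperature | measured by = fluorescein emission 520 nm, excitation 485 nm | read-out basis = % inhibition versus plate control and blank means | benchmarks = plate controls and plate blanks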
KCC2 mod: modulators of human KCC2 chloride dependent transport. KCC2 cells, thallium flux FluoZin-2 fluorescence. Q9H2X9. B-score of Tl+ flux slope (higher = more flux/activation; lower = inhibition) at 10 µM. AID 1456. actives 2.2% (n = 190,000);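 active = thallium flux slope and its plate-corrected score both differing from the plate sample mean at a set confidence after two filtering rounds, in either direction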;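 note: slope of fluorescence scaled to starting intensity during 10 to 20 s after thallium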
ROMK primary: human ROMK K+ channel modulation, primary screen; P48048; B-score at 10 µM; actives 2% (n = 130,000); AID 1918; Tet-inducible ROMK, thallium flux fluorescence; actives lie on both sides;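 active = signal ratio slope over the read window, or its plate-corrected B-score, at least 3 SD from the plate mean, either direction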;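 note: B-score of the F/F0 ratio slope over 7 to 12 s after thallium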
PKD1 kinase inh: inhibitors of human PKD1 kinase; PKD1 kinase fluorescence polarization assay; Q15139; inhibition, % (no concentration beside the values); actives 0.056% (n = 200,000); in the data active = inhibition above about 50%
Target sequence (Q15139 whole entry, looked up): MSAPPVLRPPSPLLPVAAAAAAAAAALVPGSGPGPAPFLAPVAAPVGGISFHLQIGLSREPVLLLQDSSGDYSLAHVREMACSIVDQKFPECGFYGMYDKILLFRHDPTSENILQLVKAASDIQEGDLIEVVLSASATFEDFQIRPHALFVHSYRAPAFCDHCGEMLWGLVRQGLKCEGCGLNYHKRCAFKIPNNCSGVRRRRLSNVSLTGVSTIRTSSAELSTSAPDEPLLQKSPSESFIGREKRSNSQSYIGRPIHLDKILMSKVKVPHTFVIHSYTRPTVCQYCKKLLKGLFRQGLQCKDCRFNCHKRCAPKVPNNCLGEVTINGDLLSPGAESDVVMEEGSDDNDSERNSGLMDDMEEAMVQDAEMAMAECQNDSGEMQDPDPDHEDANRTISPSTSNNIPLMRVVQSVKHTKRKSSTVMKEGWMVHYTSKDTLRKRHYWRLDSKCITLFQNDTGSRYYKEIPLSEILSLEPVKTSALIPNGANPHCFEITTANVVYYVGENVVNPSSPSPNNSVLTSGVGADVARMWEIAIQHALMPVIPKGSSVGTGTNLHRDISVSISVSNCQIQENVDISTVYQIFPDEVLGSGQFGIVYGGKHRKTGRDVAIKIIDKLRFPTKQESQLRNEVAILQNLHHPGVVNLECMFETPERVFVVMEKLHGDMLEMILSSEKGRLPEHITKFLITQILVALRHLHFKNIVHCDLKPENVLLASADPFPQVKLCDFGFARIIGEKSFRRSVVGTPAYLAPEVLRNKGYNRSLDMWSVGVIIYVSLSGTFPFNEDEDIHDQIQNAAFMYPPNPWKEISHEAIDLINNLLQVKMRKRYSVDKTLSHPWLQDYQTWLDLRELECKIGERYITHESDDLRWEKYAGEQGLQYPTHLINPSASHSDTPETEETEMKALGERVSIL
ROMK hit retest: human ROMK channel modulation, retest confirmation; shares compounds with ROMK primary; ROMK thallium flux, fluorescence ratio; hits give low values; normalized thallium flux (F/F0 slope) at 10 µM; actives 54% (n = 3,000);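 active = Flux at 10 µM at least 3 SD below or above vehicle control mean in one or both replicates; inconclusive = no clear call, values can overlap the other calls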
Starred values were filed as active, the others as inactive; i = inactive; ? = inconclusive; · = no result given. Shown are actives, neighbours in structure and some others; about 3% of the full set was active somewhere.

SMILES	Rad51 HR inh	KCC2 mod	ROMK primary	PKD1 kinase inh	ROMK hit retest
Cc1csc2nc3cc(C(N)=O)ccc3c(=O)n12	8.5	0.752	·	·	0.0798
O=C(N/N=C/c1cccn1-c1cccc(C(=O)O)c1)Nc1ccccc1	-1.2	-1.76	-0.334	-3.6	·
COc1cccc(Oc2ccc3nnc(C(F)(F)F)n3n2)c1	-13.3	0.903	-0.587	-2.1	·
CC1CCc2cc(F)ccc2N1C(=O)CCl (stereo not given)	-5.5	0.993	-4.26*	-6.7	0.0476*
Cc1cc(C)c(S(C)(=O)=O)c(Oc2ccc(C(C)(C)C)cc2)n1	·	0.00598	·	6.4	·
N#C/C(=C\c1cccnc1)C(=O)Nc1ccccc1	·	-0.889	-4.19*	-2.7	0.053*
CCCc1ccc(-c2cc(NC(=O)CSc3nnc(N)s3)n(-c3ccccc3)n2)cc1	2.5	-1.08	·	7.6	·
O=c1nc(/C=C/c2cccn2-c2ccc([N+](=O)[O-])cc2)cc(C(F)(F)F)[nH]1	-22.8	-1.43	0.275	-2.6	·
O=C(Cn1c(=O)c(=O)n(Cc2ccccc2)c2ccc(Cl)cc21)Nc1cccc(F)c1	-4.3	-1.55	·	-5.1	·
CCOc1ccc(C2C(C(=O)Nc3cc(C)on3)c3ccccc3C(=O)N2CCN2CCOCC2)cc1 (stereo not given)	-0.8	·	-4.13*	-4.8	0.0803
Nc1nn(-c2ccccc2)c(N)c1N=Nc1cccc(F)c1	-1.3	-1.1	3.36*	·	0.0856
CC(C)C(c1nnnn1C(C)(C)C)N1CCN(c2cccc(Cl)c2)CC1 (stereo not given)	2.6	-0.586	-0.541	-7.7	·
CC1CCCCC1NC(=O)C1CCC(CNc2c(N3CCCCC3)c(=O)c2=O)CC1 (stereo not given)	-2.6	0.361	0.237	·	·
O=Cc1cccc(OC(=O)c2ccc(Cl)cc2Cl)c1	1.3	·	3.01*	-0.9	0.0877
OC[C@@H](O)C1OC2NC(=S)OC2C1O (stereo not given in full)	-3.1	·	·	-2.5	·
COc1cc(C(=O)Oc2cccc(C=O)c2)cc(OC)c1OC	·	-0.188	·	0.1	·
CCOC(=O)CSC1=NC(=O)/C(=C\c2ccc(OC(C)=O)cc2)S1	-1.6	·	·	27.7	0.0401*
CC1C/C(=C/c2cccn2C)C(=O)/C(=C/c2cccn2C)C1 (stereo not given)	-172.1	i	·	-14.2	·
CCCOC(=O)c1cc(-c2ccc(C=O)o2)ccc1Cl	1.1	-0.508	·	-6.7	0.103*
CCC(C)(C(=O)NC1CCCCC1)N(CC1CCCO1)C(=O)Cc1cccs1 (stereo not given)	6.8	0.908	-7.8*	5.4	0.0746
CCOC(=O)c1ccc(N/C(=N\S(=O)(=O)c2ccc(F)cc2F)c2ccccc2)cc1	-6.2	0.0243	·	-0.1	·
CCOC(=O)c1c(NC(=O)CSc2nc3ccccc3o2)sc(C(C)=O)c1C	-47.9	·	-3.29*	0.7	0.0595*
Cc1occc1C(=O)Nc1ccc2c(c1)OCCO2	-2.0	-0.364	·	-1.6	0.077
CC1(C)Cc2nc(NC3CCCCC3)c(C#N)cc2CO1	9.2	-0.738	-2.52*	-2.9	0.072
c1ccc(-c2nc3nonc3nc2-c2ccccc2)cc1	·	0.0979	-4.18*	4.1	0.0626*
SMILES	Rad51 HR inh	KCC2 mod	ROMK primary	PKD1 kinase inh	ROMK hit retest
CCOc1ccc2[nH]c(=O)c(CN(CCO)C(c3nnnn3C3CCCCC3)C(C)C)cc2c1 (stereo not given)	-0.6	0.892	-2.42*	-4.1	0.0595*
Cc1cc(C)n(-c2nc3nonc3nc2Nc2cccc(C)c2C)n1	·	0.807	-3.89*	-1.1	0.0534*
COc1ccccc1N1CCN(C(=O)Oc2ccccc2)CC1	·	·	0.922	-1.8	·
CC(CCc1ccccc1)NC(=O)/C=C/c1ccc(F)cc1 (stereo not given)	7.8	-1.02	2.1*	4.0	0.0751
Cc1nnc(SCc2cccc3ccccc23)s1	13.6	-0.0674	·	·	·
Cc1ccc(C(=O)OCC(=O)Nc2ccc(N(C)C)cc2)cc1NC(=O)c1ccco1	-3.8	-0.00532	0.498	-4.0	·
Cn1c2c(c(=O)n(C)c1=O)C(C(F)(F)F)(C(F)(F)F)N=C(CCC1CCCCC1)N2	-16.4	0.671	-0.0621	-5.8	·
CCN1CC=C2C(C1)C(c1ccc(Cl)s1)C(C#N)=C(N)C2(C#N)C#N (stereo not given)	·	i	·	-8.9	0.0394*
O=C1/C(=C/c2ccccc2)Nc2ccccc21	·	i	·	-1.3	0.0232*
N#CC1=C(N)C(C#N)(C#N)C(c2ccc[nH]2)C2CCCC=C12 (stereo not given)	8.0	-0.369	-6.47*	-5.4	0.0534*
Cc1ccc(Cl)cc1N1CCN(CC(=O)Nc2ccc(CN3CCCCC3)cc2)CC1	-4.0	-0.689	-4.64*	1.5	0.0541*
N#C/C(=C\c1ccc(Cl)c([N+](=O)[O-])c1)c1ccccn1	-0.8	-1.29	-6.93*	-6.6	0.0532*
CC(=O)Oc1oc(-c2ccccc2)nc1C=Nc1ccc(N(C)C)cc1	-16.4	-1.84	·	·	0.0597*
Cc1cc(C(=O)COC(=O)c2ccc(Br)o2)c(C)n1C	5.2	0.579	-0.463	-5.7	·
Cc1ccc(S(=O)(=O)N2CCCCC2)cc1NC(=O)COC(=O)c1ccccc1F	-110.3	·	-0.0236	-5.9	·
COc1ccc(C(=O)Nc2ccccc2C(=O)N2CCCCC2C)cc1 (stereo not given)	-31.9	0.0692	0.159	-5.5	·
O=C(NCc1ccc(F)cc1)C(=O)NCC1OCCN1C(=O)c1cccs1 (stereo not given)	6.4	0.301	·	-10.7	·
COc1ccccc1NC(=O)CCSc1nnnn1C	·	0.136	·	-5.6	0.0744
N#CCc1c(C#N)c(N)nc(N2CCN(Cc3ccc4c(c3)OCO4)CC2)c1C#N	·	-0.715	-5.57*	5.7	0.0483*
CCC(=O)Nc1cccc(C(=O)/C=C/c2cccs2)c1	-6.3	-1.96	-1.35	4.3	0.0686*
COC(=O)/C=C1\C(=O)N(c2nc3ccccc3s2)C(=S)N1c1ccc(F)cc1	4.6	·	-2.76*	3.3	0.0643*
CC(=O)NS(=O)(=O)c1ccc(NC(=O)CSc2ccccc2)cc1	·	-0.649	·	·	0.0785
Cc1ccc(NC(=O)N2CCCN(Cc3ccc(F)cc3)C2)cc1C	-4.8	·	-4.03*	0.3	0.0562*
CC(C)CCNC(=O)C(CC(C)C)N(Cc1ccc2c(c1)OCO2)C(=O)c1snc(C(N)=O)c1N (stereo not given)	-0.1	·	·	3.1	?
COCCN(C(=O)CSc1nnc(-c2cccc(OC)c2)n1C)c1c(N)n(Cc2ccccc2)c(=O)[nH]c1=O	-0.9	0.0815	0.159	-6.7	·
CCCCOC(=O)CCNc1n[nH]c(=O)[nH]c1=O	-16.4	-0.362	·	-7.2	0.0874
Cc1cc(=O)oc2cc(NC(=S)NCc3ccccn3)ccc12	1.4	0.0331	-6.62*	-1.1	0.0471*
COc1ccc(OC)c(C2=NOC(C(=O)NCc3ccccn3)C2)c1 (stereo not given)	·	0.42	·	-6.1	0.0759
CN=c1scc(-c2ccc([N+](=O)[O-])cc2)n1/N=C/c1ccco1	-5.5	0.192	1.14	5.0	·

Compound activity (PubChem BioAssay)
